Read-outs that look alike come from different tables or passages of the source.
Experiments:
HCVcc-Luc = assay: Time-of-addition assay, HCVcc-Luc on Huh7.5.1 cells; assay type: cell-based, Hepatitis C virus; details: 2 μM for 3 h, added at indicated time points
In short: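 Huh7.5.1 cells inoculated with HCVcc-Luc at 37 °C for 3 h. At set time points, test compound at 2 μM (or DMSO) added for 3 h, then removed. Cells kept a further 48 h at 37 °C before luciferase readout. Mean of n = 3 with s.d.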

Huh7.5.1 cells = assay: Cytotoxicity; assay type: cell-based, human
[1] = test system: JFH-1 genotype 2a infectious virus (HCVcc); details: for TI (CC50/EC50) / HCVcc infection / HCV entry inhibition (in words) / EC50: Huh7.5.1
HCVpp = HCVpp infection of primary human hepatocytes; assay type: cell-based, Hepatitis C virus; details: pretreatment of PHHs at non-cytotoxic concentrations
[2] = Human liver microsomal stability assay; assay type: in vitro ADME; details: both, human liver microsomes, pH 7.4
[3] = test system: HCV replicon cell line 2-3(+); assay: HCV replicon cell line 2-3; assay type: cell-based, Hepatitis C virus (Genotype 1b); details: 20 nM, 24, 48 or 72 hours, replicon cells
CHIKVpp = CHIKVpp infection of Huh7.5.1 cells, luciferase assay; assay type: cell-based, Chikungunya virus; details: Huh7.5.1, Roc-A 10 nM, Fig. S3F
PHB-CRaf interaction = PHB-CRaf interaction (Homo sapiens, UniProt P35232+Q99623); assay: Co-IP of Flag-CRaf and V5-tagged PHB1 & 2 in 293T cells; assay type: cell-based; details: 20 nM
Chain of PHB-CRaf interaction (P35232 whole entry): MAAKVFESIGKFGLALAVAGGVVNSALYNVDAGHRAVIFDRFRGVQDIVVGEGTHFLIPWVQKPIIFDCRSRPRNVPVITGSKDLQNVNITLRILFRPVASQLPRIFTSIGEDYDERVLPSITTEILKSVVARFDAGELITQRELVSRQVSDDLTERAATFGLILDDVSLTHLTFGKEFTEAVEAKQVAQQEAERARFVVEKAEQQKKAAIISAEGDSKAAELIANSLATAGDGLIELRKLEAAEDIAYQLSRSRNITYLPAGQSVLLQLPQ
Chain of PHB-CRaf interaction (Q99623 whole entry): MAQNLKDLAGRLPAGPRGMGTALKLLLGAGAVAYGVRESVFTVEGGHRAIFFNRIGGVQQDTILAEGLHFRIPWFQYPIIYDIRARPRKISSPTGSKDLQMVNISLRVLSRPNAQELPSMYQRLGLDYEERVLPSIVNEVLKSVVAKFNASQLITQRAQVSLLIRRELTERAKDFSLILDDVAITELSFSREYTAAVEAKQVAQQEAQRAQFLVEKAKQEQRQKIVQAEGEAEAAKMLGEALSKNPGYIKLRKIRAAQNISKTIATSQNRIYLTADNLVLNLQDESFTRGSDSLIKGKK
In short: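 Flag-CRaf and V5-tagged PHB1 and PHB2 co-expressed in 293T cells by co-transfection. Cells left untreated or exposed to test compound at 20 nM, then immunoprecipitated with anti-Flag antibody. Co-precipitated PHB1/PHB2 and CRaf detected by immunoblotting.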

cell surface PHB1 and 2 = cell surface PHB1 and 2 (Homo sapiens, UniProt P35232+Q99623); assay: Cell surface biotinylation assay, Huh7.5.1 cells; assay type: cell-based; details: 20 nM
PHB1, PHB2, CRaf, Ras = PHB1, PHB2, CRaf, Ras (Homo sapiens, UniProt P35232+Q99623); assay: Western blotting of cellular PHB1, PHB2, CRaf and Ras in Huh7.5.1 cells; assay type: cell-based; details: 20 nM, 1, 2 and 3 days
Chain of PHB1, PHB2, CRaf, Ras (P35232 2-272 limits assumed): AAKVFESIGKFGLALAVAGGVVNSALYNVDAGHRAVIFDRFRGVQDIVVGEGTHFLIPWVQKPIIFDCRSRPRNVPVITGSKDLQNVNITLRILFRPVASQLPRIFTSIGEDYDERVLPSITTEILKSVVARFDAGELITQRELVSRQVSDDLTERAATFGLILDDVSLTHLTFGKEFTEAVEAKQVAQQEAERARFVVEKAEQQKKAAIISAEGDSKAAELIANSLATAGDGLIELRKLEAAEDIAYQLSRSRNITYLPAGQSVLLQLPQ
Chain of PHB1, PHB2, CRaf, Ras (Q99623 2-299 limits assumed): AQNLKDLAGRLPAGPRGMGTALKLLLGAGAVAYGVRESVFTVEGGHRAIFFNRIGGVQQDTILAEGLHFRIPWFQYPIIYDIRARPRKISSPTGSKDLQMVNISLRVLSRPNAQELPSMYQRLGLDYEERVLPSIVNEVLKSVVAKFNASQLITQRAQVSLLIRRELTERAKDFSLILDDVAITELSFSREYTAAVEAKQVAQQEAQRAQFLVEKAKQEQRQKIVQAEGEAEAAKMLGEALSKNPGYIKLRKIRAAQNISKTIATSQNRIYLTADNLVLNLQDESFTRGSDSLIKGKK

[4] = compounds incubated with cells for a total of 3 h
[5] = compounds incubated with cells for a total of 48 h

Compound | CC50 (Huh7.5.1 cells; [4]) [nM] | TI (CC50/EC50) ([1]; 3 h incubation) | HCVcc infection / HCV entry inhibition (in words) [1] | EC50 [1, 4] [nM] | further results
CONC(=O)[C@H]1[C@@H](O)[C@@]2(O)c3c(OC)cc(OC)cc3O[C@@]2(c2ccc(OC)cc2)[C@@H]1c1ccccc1 [Compound E2, (-)-NH hydroxamate] |  |  |  |  | anti-HCV activity by time of addition (HCVcc-Luc): appeared to inhibit HCV no matter when added
(-)-rocaglamide [(−) Roc-A] | 50000 | 50 | stronger inhibition on HCV entry than the (+) enantiomer | 1000 | CC50 (Huh7.5.1 cells; [5]): 300 nM; TI (CC50/EC50) ([1]; 48 h incubation): 75; EC50 [1, 5]: 4 nM
(+)-aglaroxin C | 100000 | 5a |  | 20000 | 
(-)-aglaroxin C [(−)-Aglaroxin C] | 12000 | 60a | active enantiomer for HCV viral entry inhibition | 200 | 
(+)-rocaglamide [(+) Roc-A] | 300000 |  |  | > 200000 | 
(±)-aglaroxin C [(±) Aglaroxin C (C10)] | 10000 | 100 |  | 100 | CC50 (Huh7.5.1 cells; [5]): 20 nM; anti-HCV activity by time of addition (HCVcc-Luc): maximal anti-HCV activity when added together with the virus but lost its activity when added 3 h after the infection was initiated; TI (CC50/EC50) ([1]; 48 h incubation): 500; half-maximum effective concentrations (EC50), in words ([1]; JFH-1 genotype 2a infectious virus in cell culture): picomolar; EC50 [1, 5]: 0.04 nM
COc1ccc([C@@]23Oc4cc(OC)cc(OC)c4[C@]2(O)[C@H](O)[C@H](C(=O)N(C)C)[C@H]3c2ccccc2)cc1 [Roc-A, rocaglamide A] |  |  | significantly reduced |  | HCVpp entry (in words) (HCVpp): suppressed HCVpp entry; half-life at 1 µM [2]: 37 min; HCV RNA replication or protein translation [3]: did not inhibit HCV RNA replication or protein translation; CHIKVpp infection (CHIKVpp): significantly reduced; PHB-CRaf interaction (PHB-CRaf interaction): disrupted the PHB-CRaf interaction; cell surface expression of PHB1 and 2 (cell surface PHB1 and 2): decreased the cell surface expression of PHB1 and 2; PHB1, 2, Ras and CRaf total protein level (PHB1, PHB2, CRaf, Ras): decreased PHB1, 2, Ras, and CRaf at the total protein level
